Drawing on ChEMBL document CHEMBL1141052, “Boro-norleucine as a P1 residue for the design of selective and potent DPP7 inhibitors” (Bioorg Med Chem Lett, 2005), this text covers IC50 and inhibition for 15 compounds.

Experiment [1] deals with Dipeptidyl peptidase 2 (Homo sapiens, UniProt Q9UHL4). Description: Inhibitory concentration against human dipeptidylpeptidase 7.
In experiment [2] the target is T1, Prolyl endopeptidase FAP (Homo sapiens, UniProt Q12884).
T1 sequence (Q12884 whole entry): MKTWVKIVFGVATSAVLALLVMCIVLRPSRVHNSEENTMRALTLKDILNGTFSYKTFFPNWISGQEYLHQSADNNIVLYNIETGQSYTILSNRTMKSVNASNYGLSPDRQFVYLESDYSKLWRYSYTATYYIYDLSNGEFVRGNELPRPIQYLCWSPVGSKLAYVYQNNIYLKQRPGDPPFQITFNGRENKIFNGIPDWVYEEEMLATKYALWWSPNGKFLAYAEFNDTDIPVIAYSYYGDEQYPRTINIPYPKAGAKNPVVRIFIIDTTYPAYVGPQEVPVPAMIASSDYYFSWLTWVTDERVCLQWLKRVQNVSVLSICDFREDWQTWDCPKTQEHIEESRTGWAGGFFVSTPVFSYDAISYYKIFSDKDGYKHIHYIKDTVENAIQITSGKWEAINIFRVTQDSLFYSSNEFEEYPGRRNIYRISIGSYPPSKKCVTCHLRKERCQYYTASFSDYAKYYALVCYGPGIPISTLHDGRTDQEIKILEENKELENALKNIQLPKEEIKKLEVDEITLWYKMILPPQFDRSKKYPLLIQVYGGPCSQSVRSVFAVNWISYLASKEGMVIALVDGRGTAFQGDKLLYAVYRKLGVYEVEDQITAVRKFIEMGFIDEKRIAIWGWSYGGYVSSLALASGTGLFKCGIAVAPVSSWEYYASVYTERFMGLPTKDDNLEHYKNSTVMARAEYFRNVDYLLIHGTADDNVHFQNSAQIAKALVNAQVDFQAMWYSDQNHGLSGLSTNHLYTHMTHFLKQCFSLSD
Description: Inhibitory concentration against human fibroblast activation protein alpha; ni = no inhibition at 33 uM concentration.

In experiment [3] the target is T2, Dipeptidyl peptidase 4 (Homo sapiens, UniProt P27487). Put plainly: Inhibitory concentration against human dipeptidylpeptidase 4.
Target sequence in this assay (P27487 whole entry): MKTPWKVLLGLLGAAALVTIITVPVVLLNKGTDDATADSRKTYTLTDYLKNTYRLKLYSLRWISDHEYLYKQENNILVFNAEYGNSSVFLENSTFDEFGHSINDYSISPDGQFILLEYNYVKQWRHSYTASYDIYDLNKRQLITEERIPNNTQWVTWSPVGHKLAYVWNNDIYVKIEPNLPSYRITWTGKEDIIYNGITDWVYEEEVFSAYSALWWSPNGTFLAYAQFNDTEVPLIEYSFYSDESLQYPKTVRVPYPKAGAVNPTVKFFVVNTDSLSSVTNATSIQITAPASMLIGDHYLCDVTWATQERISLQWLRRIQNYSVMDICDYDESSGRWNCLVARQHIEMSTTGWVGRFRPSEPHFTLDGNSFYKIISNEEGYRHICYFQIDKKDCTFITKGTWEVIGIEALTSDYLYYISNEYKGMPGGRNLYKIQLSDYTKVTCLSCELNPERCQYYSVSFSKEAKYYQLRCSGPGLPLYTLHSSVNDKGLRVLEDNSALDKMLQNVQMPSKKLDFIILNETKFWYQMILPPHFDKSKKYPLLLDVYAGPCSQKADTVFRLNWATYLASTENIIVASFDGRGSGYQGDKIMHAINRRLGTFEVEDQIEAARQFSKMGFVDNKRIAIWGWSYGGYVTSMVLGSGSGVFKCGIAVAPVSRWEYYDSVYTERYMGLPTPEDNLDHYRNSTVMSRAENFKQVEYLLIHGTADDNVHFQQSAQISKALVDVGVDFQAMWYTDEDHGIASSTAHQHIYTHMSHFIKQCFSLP
Experiment [4] has as its target Dipeptidyl peptidase 8 (Homo sapiens, UniProt Q6V1X1). Put plainly: Inhibitory concentration against human dipeptidylpeptidase 8 using FP-TAMRA incubated for 30 min; ni = no inhibition at 20 uM concentration. In short, it runs like this: (§1)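 DPP8 and DPP9 from MDA-MB-435 cell lysate. Compounds dissolved in 50% DMSO/50 mM glycine buffer pH 2.5 (final DMSO 1% v/v), serially diluted into lysate, FP-TAMRA activity-based probe labeling, 30 min, quenched with loading buffer. Labeled enzyme resolved by SDS–PAGE, TAMRA fluorescence read by flatbed gel scanner. Duplicates; activity as % of enzyme-alone control, IC50 from Hill fit.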

Experiment [5] addresses T2, Dipeptidyl peptidase 4.
Target sequence in this assay (P27487 whole entry): as above
For experiment [6], the target named is T3, Dipeptidyl peptidase 9 (Homo sapiens, UniProt Q86TI2). Description: Inhibitory concentration against human dipeptidylpeptidase 9 using FP-TAMRA incubated for 30 min; ni = no inhibition at 20 uM concentration. An outline of the steps:
as §1
Target sequence in this assay (Q86TI2 whole entry): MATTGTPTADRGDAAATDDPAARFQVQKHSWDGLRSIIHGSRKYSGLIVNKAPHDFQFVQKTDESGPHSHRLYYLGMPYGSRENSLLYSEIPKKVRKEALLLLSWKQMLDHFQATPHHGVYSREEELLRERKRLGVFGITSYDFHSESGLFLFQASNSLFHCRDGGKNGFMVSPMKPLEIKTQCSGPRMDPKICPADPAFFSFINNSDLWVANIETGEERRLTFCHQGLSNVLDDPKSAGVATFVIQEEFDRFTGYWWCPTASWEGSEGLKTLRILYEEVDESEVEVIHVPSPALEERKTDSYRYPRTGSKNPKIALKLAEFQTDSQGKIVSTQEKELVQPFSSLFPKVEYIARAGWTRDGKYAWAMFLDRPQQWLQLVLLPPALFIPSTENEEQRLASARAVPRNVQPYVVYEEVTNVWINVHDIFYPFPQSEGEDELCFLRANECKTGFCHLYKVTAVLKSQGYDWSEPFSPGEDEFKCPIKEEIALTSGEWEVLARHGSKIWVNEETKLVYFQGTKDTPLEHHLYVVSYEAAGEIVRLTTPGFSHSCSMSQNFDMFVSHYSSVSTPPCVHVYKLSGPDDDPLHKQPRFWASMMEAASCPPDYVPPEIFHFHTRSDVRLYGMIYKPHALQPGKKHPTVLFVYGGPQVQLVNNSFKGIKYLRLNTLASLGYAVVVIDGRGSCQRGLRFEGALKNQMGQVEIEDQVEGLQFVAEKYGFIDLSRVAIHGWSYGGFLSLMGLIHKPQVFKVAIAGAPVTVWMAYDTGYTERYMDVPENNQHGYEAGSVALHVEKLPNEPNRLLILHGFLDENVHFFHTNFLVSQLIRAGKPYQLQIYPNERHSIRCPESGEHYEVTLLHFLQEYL

Experiment [7] has as its target T2, Dipeptidyl peptidase 4. Description: Percent inhibition against human dipeptidylpeptidase 4 at 33 uM concentration.
Target sequence in this assay (P27487 whole entry, looked up): as the sequence (P27487 whole entry) above
Experiment [8] has as its target T3, Dipeptidyl peptidase 9. Description: Percentage inhibition against human dipeptidylpeptidase 9 using FP-TAMRA incubated for 30 min at 20 uM concentration. An outline of the steps:
as §1
Target sequence in this assay (Q86TI2 2-863 limits assumed): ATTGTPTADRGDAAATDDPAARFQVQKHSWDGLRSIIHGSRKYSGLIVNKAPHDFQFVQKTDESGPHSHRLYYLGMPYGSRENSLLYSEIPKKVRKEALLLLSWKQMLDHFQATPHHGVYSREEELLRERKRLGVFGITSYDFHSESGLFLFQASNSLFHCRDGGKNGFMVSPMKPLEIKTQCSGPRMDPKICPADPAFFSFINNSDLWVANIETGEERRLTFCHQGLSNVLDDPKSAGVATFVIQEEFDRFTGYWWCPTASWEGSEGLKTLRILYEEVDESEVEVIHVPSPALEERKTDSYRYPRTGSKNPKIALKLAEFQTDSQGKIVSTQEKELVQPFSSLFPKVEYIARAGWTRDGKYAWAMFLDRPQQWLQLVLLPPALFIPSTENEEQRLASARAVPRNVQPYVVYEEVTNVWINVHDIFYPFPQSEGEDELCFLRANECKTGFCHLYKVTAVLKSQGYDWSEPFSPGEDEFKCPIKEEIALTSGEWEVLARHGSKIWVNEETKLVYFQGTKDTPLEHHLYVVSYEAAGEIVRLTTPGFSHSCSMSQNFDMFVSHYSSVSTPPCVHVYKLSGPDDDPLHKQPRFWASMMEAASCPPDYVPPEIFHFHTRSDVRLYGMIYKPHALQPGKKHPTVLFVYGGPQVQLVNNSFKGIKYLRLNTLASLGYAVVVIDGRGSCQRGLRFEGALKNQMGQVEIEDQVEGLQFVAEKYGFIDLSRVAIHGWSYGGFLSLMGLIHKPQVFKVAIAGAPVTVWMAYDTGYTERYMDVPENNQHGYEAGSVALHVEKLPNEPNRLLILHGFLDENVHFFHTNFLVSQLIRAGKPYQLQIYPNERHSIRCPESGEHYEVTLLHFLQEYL

The term IC50 denotes the concentration that inhibits the measured activity by half. A low value points to inhibition by little substance. For orientation: inhibition means how much of the control response was suppressed. Low values mean a weak effect, high ones a strong effect.

Chain of Dipeptidyl peptidase 8 (Q6V1X1 whole entry): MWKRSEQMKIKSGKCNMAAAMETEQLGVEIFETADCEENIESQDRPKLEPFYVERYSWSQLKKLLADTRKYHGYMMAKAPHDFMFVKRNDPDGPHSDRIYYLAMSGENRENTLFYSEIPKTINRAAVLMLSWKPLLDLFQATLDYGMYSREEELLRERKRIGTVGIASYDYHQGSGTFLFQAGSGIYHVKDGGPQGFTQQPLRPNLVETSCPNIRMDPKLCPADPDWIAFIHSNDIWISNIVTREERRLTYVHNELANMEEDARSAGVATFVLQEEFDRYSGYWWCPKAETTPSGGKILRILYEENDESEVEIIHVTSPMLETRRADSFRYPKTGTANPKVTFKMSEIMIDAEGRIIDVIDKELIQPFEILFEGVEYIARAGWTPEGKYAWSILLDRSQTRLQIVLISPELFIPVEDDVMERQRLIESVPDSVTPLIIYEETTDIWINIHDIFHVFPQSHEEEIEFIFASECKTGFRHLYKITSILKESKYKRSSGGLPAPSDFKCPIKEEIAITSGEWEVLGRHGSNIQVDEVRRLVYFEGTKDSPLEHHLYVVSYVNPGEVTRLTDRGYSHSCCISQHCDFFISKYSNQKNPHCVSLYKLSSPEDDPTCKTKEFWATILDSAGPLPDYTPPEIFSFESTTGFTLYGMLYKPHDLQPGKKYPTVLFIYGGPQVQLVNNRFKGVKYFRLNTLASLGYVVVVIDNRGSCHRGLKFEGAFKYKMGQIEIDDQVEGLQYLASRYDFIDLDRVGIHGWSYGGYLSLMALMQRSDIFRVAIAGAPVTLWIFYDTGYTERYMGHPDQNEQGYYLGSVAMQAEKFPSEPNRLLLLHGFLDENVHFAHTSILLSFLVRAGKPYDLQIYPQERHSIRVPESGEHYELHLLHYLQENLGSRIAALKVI

With `CCCC[C@@H](NC(=O)[C@@H](N)C(C)C)B(O)O`, the IC50 in experiment [1] is 40 nM; in experiment [2], “No inhibition”; in experiment [3], 17000 nM.
On to `CCCCCNC(=O)[C@@H](N)CCN`, for which the IC50 in experiment [1] was 2600 nM; in experiment [4], “No inhibition”; in experiment [2], “No inhibition”; in experiment [5] it was “Not Active”; in experiment [6] it was “No inhibition”.
As to `CCCC[C@@H](NC(=O)[C@@H](N)CCN)B(O)O`, the IC50 is 0.48 nM in experiment [1] and “No inhibition” in experiment [2]. The inhibition in experiment [7] came out at 40%.
In the case of `NCC[C@H](N)C(=O)N1CCC[C@@H]1B(O)O`, the results for the IC50 in experiment [1] and in experiment [3] were 0.72 nM and 15 nM, respectively.
Regarding `CCCC[C@H](N)C(=O)N1CCC[C@@H]1B(O)O`, the IC50 came to 2 nM in experiment [1] and 4.5 nM in experiment [3].
`CC(C)[C@H](N)C(=O)N[C@@H](C)B(O)O`: in experiment [1], half-maximal inhibition (IC50) was put at 160 nM.
For the compound `CCCC[C@@H](NC(=O)[C@@H](N)CCC)B(O)O`, the IC50 in experiment [1] was 71 nM; in experiment [2], “No inhibition”; in experiment [3], 810 nM.
Turning to `CCCC[C@@H](NC(=O)[C@@H](N)CCCCN)B(O)O`, the IC50 in experiment [1] was 3.7 nM; in experiment [2], “No inhibition”; in experiment [5] it was “Not Active”.
As for `CCCCCNC(=O)[C@@H](N)CCCC`, the IC50 in experiment [1] is 5500 nM; in experiment [4], “No inhibition”; in experiment [2], “No inhibition”; in experiment [6], “No inhibition”. In experiment [7], the inhibition was 35%.
Turning to `CCCC[C@@H](NC(=O)[C@@H](N)CCCC)B(O)O`, the results for the IC50 in experiment [1], in experiment [2] and in experiment [3] were 18 nM, “No inhibition” and 370 nM, respectively.
For `CCCC[C@@H](NC(=O)[C@@H](N)CCCN)B(O)O` the same measures were 4.7 nM, “No inhibition” and 1200 nM.
`CCCC[C@@H](NC(=O)[C@H](C)N)B(O)O`: the IC50 in experiment [1] was 220 nM; in experiment [2], “No inhibition”; in experiment [5] it was “Not Active”. In experiment [8], this compound came in with an inhibition of 40%.
On to `CCCC[C@@H](NC(=O)[C@@H](N)CN)B(O)O`, for which the IC50 is 8.2 nM in experiment [1], “No inhibition” in experiment [4], “No inhibition” in experiment [2] and 2000 nM in experiment [3].
For the compound `CCCC[C@@H](NC(=O)[C@@H](N)CC)B(O)O`, the IC50 in experiment [1] was 49 nM; in experiment [2] it was “No inhibition”; in experiment [3] it was 32000 nM.
`CCCC[C@@H](NC(=O)[C@@H]1CCCN1)B(O)O`: the IC50 was 890 nM in experiment [1], “No inhibition” in experiment [4], “No inhibition” in experiment [2] and “Not Active” in experiment [5]. In experiment [8], the inhibition is 35%.
